From ChEMBL document CHEMBL4308900, “Synthesis and identification of 2,4-bisanilinopyrimidines bearing 2,2,6,6-tetramethylpiperidine-N-oxyl as potential Aurora A inhibitors” (Bioorg Med Chem, 2019)
The source made the active and inactive calls. No cut-off for these calls is given here.

Key:
HeLa [1] = assay: Induction of apoptosis in human HeLa cells assessed as late apoptotic cells at 0.1 uM after 12 hrs by Annexin V-FITC/propidium iodide staining-based flow cytometric analysis (reference value: 2.32%); format: functional
Aurora kinase B [2] = biological target: T1, Aurora kinase B (Homo sapiens, UniProt Q96GD4); assay: Inhibition of Aurora B phosphorylation at Thr232 residue in human HeLa cells at <10 nM after 12 hrs by ELISA; format: cell-based
How it was run: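 HeLa cells grown 12 h in 6-well dishes with compound diluted from DMSO at several concentrations; whole-cell lysate captured on anti-Aurora A or B antibody-coated wells, HRP-labelled detection, TMB substrate, stopped with sulphuric acid, absorbance at 450 nm.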

HeLa [3] = assay: Cell cycle arrest in human HeLa cells assessed as accumulation at G1 phase at 1 uM after 12 hrs by propidium iodide staining-based flow cytometric analysis (reference value: 70.68%); format: functional
How it was run: (§1)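 HeLa cells exposed 12 h to 1 or 5 μM compound diluted from DMSO (DMSO control), fixed, stained with propidium iodide; DNA content measured by flow cytometry and G1, S, G2/M fractions calculated from the DNA histogram.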

HeLa [4] = assay: Cell cycle arrest in human HeLa cells assessed as accumulation at G2/M phase after 12 hrs by propidium iodide staining-based flow cytometric analysis; format: functional; how it was run: as §1
HeLa [5] = assay: Induction of apoptosis in human HeLa cells assessed as early apoptotic cells at 1 uM after 12 hrs by Annexin V-FITC/propidium iodide staining-based flow cytometric analysis (reference value: 0.75%); format: functional
HeLa [6] = assay: Cell cycle arrest in human HeLa cells assessed as accumulation at G2/M phase at 1 uM after 12 hrs by propidium iodide staining-based flow cytometric analysis (reference value: 23.57%); format: functional; how it was run: as §1
HeLa [7] = assay: Disruption of spindle formation in human HeLa cells assessed as shrinkage of microtubule spindles at 1 uM after 24 hrs by DAPI staining based immunofluorescence microscopic analysis; format: functional, cell-based
How it was run: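 HeLa cells on coverslips treated 24 h (0.1 or 1 μM; DMSO control); fixed in 4% paraformaldehyde, permeabilised in 0.1% Triton X-100 with 2% BSA, anti-α-tubulin overnight at 4 °C, FITC secondary 2 h room temperature, DAPI for DNA; confocal imaging.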

HeLa [8] = assay: Antiproliferative activity against human HeLa cells after 48 hrs by MTT assay; format: functional
How it was run: (§2)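 MTT assay: cells attached 4–6 h at 37 °C, 5% CO2, then exposed 48 h to graded concentrations from DMSO stocks; 5 mg/mL MTT added for 4 h, formazan dissolved in DMSO, absorbance at 490 nm. GI50 from log plot of percent of control versus concentration; mean of three independent experiments.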

HeLa [9] = assay: Induction of apoptosis in human HeLa cells assessed as late apoptotic cells at 1 uM after 12 hrs by Annexin V-FITC/propidium iodide staining-based flow cytometric analysis (reference value: 2.32%); format: functional
Aurora kinase A = biological target: T2, Aurora kinase A (Homo sapiens, UniProt O14965); assay: Inhibition of Aurora A phosphorylation at Thr288 residue in human HeLa cells after 12 hrs by ELISA; format: cell-based
T2 sequence (O14965 whole entry): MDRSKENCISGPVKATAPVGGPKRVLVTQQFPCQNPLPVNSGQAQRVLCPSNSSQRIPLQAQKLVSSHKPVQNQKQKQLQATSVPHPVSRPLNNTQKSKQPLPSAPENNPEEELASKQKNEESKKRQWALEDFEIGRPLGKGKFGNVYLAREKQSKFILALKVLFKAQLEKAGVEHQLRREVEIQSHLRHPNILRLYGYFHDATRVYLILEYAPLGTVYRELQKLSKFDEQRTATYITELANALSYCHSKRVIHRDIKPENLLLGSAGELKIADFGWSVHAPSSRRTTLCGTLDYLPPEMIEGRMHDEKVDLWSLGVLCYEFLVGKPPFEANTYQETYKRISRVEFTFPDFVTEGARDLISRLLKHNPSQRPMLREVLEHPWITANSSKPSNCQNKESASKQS

[10] = biological target: T3, Aurora kinase A (Homo sapiens) (UniProt O14965); assay: Inhibition of Aurora A phosphorylation at Thr288 residue in human HeLa cells after 12 hrs by Western blot analysis; format: cell-based
T3 sequence (whole entry): T2 sequence (O14965 whole entry)
How it was run: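 HeLa cells given 0, 1.25, 2.5 or 5.0 μM for 12 h; lysates in buffer with phosphatase and protease inhibitors, 10% SDS-PAGE western blot probed for phospho-Aurora A Thr288, phospho-Aurora B Thr232 and total Aurora A/B, β-actin loading control; band levels as mean ± SD versus control.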

HeLa [11] = assay: Cell cycle arrest in human HeLa cells assessed as accumulation at S phase at 1 uM after 12 hrs by propidium iodide staining-based flow cytometric analysis (reference value: 5.74%); format: functional; how it was run: as §1
LoVo = assay: Antiproliferative activity against human LoVo cells after 48 hrs by MTT assay; format: functional; how it was run: as §2
Aurora kinase B [12] = biological target: T1, Aurora kinase B; assay: Inhibition of Aurora B phosphorylation at Thr232 residue in human HeLa cells after 12 hrs by ELISA; format: cell-based
HeLa [13] = assay: Induction of apoptosis in human HeLa cells assessed as early apoptotic cells at 5 uM after 12 hrs by Annexin V-FITC/propidium iodide staining-based flow cytometric analysis (reference value: 0.75%); format: functional
Homo sapiens = species: Homo sapiens; assay: Selectivity ratio of IC50 for Aurora B (unknown origin) to IC50 for Aurora A (unknown origin)
HeLa [14] = assay: Induction of apoptosis in human HeLa cells assessed as necrotic cells at 1 uM after 12 hrs by Annexin V-FITC/propidium iodide staining-based flow cytometric analysis (reference value: 5.92%); format: functional
HeLa [15] = assay: Induction of apoptosis in human HeLa cells assessed as downregulation of Bcl-2 protein expression up to 5 uM after 12 hrs by Western blot analysis; format: functional, cell-based
How it was run: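 HeLa cells treated 12 h (0.1, 1, 5 μM for apoptosis proteins); lysed in Tris pH 7.5/NP-40/SDS buffer with protease inhibitors, equal protein on 10% SDS-PAGE, PVDF, 5% BSA block, primary antibodies overnight at 4 °C, β-actin loading control; mean ± SD.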

T1 sequence (Q96GD4 whole entry): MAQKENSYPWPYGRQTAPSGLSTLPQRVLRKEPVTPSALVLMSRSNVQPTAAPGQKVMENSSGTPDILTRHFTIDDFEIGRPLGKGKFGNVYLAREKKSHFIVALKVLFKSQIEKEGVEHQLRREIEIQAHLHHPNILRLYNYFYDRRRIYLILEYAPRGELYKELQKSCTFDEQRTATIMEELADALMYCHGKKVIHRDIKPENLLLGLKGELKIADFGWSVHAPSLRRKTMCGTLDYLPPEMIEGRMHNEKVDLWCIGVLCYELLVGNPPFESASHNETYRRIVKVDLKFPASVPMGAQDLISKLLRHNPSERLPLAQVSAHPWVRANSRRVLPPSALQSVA

**Q.** How did the Activity (HeLa [1]) turn out when `CC1(C)CC(NC(=O)c2ccc(Nc3ncc(F)c(Nc4ccc(C(=O)Nc5ccccc5Cl)cc4)n3)cc2)CC(C)(C)N1[O]` was run?
**A.** 2.94%

**Q.** And the inhibition (Aurora kinase B [2])?
**A.** inactive

**Q.** What about the Activity (HeLa [3]) of the same compound?
**A.** 48%

**Q.** And the Activity (HeLa [4])?
**A.** Dose-dependent effect

**Q.** What about the Activity (HeLa [5]) of the same compound?
**A.** 3.28%

**Q.** And the Activity (HeLa [6])?
**A.** 40.67%

**Q.** And the Activity (HeLa [7])?
**A.** Active

**Q.** What about the GI50 (HeLa [8]) of the same compound?
**A.** 400 nM

**Q.** What about the Activity (HeLa [9]) of the same compound?
**A.** 8.06%

**Q.** And the IC50 (Aurora kinase A)?
**A.** 8 nM

**Q.** And the inhibition [10]?
**A.** Dose-dependent effect

**Q.** And the Activity (HeLa [11])?
**A.** 11.33%

**Q.** What about the GI50 (LoVo) of the same compound?
**A.** 7300 nM

**Q.** What about the IC50 (Aurora kinase B [12]) of the same compound?
**A.** 538 nM

**Q.** What about the Activity (HeLa [13]) of the same compound?
**A.** 4.85%

**Q.** And the Ratio IC50 (Homo sapiens)?
**A.** 42

**Q.** And the Activity (HeLa [14])?
**A.** 9.93%

**Q.** And the Activity (HeLa [15])?
**A.** Active
